In ChEMBL document CHEMBL4715738, “In Vitro Antibacterial Activity of Curcumin-Polymyxin B Combinations against Multidrug-Resistant Bacteria Associated with Traumatic Wound Infections” (J Nat Prod, 2016):
Active and inactive are the calls of the source.

Legend:
Staphylococcus aureus [1] = experiment: Potentiation of polymyxin B-induced antibacterial activity against Staphylococcus aureus ATCC 25923 assessed as fold reduction in polymyxin B MIC measured after 24 hrs in presence of polymyxin B by checkerboard assay; format: functional
Acinetobacter baumannii [2] = experiment: Bactericidal activity against Acinetobacter baumannii NCTC 19606 assessed as bacterial cell death at 0.5 fold MIC measured after 4 to 6 hrs in presence of polymyxin B at MIC by time kill assay relative to control; format: functional; conditions: time 4-6 hrs
Outline: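 Time-kill in 10 mL Mueller-Hinton 2 broth, 37 °C with continuous agitation, 24 h. Inoculum was a 1/1000 dilution of a 16 h overnight culture, about 10^6 CFU/mL. Single agents at 1× MIC; combination at 1× MIC polymyxin B plus 0.5× MIC curcumin. Samples at 0, 2, 4, 6 and 24 h were serially diluted and plated on IsoSensitest agar for CFU/mL.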

Enterococcus faecium [3] = experiment: Antibacterial activity against vancomycin-resistant Enterococcus faecium OEF65 assessed as reduction in bacterial growth incubated for 24 hrs in presence of polymyxin B; format: functional
HaCaT [4] = experiment: Cytotoxicity against human HaCaT cells at 43.4 uM measured after 4 hrs in presence of 1.5 uM polymyxin B by CyTox 96 nonradioactive assay relative to control; format: cell-based
Staphylococcus aureus [5] = experiment: Antibacterial activity against methicillin-resistant Staphylococcus aureus NCTC 12493 assessed as reduction in bacterial growth incubated for 24 hrs in presence of polymyxin B; format: functional
Pseudomonas aeruginosa [6] = experiment: Antibacterial activity against Pseudomonas aeruginosa PA30 harboring VIM-2 assessed as reduction in bacterial growth incubated for 24 hrs in presence of polymyxin B; format: functional
Streptococcus pyogenes [7] = experiment: Antibacterial activity against Streptococcus pyogenes SPY1 assessed as reduction in bacterial growth incubated for 24 hrs in presence of polymyxin B; format: functional
Enterococcus faecium [8] = experiment: Potentiation of polymyxin B-induced antibacterial activity against vancomycin-resistant Enterococcus faecium OEF65 assessed as fold reduction in polymyxin B MIC measured after 24 hrs in presence of polymyxin B by checkerboard assay; format: functional
Escherichia coli [9] = experiment: Antibacterial activity against Escherichia coli NCTC 12241 assessed as reduction in bacterial growth incubated for 24 hrs in presence of polymyxin B; format: functional
Streptococcus pyogenes [10] = experiment: Potentiation of polymyxin B-induced antibacterial activity against Streptococcus pyogenes SPY1 assessed as fold reduction in polymyxin B MIC measured after 24 hrs in presence of polymyxin B by checkerboard assay; format: functional
HaCaT [11] = experiment: Cytotoxicity against human HaCaT cells at 174 uM measured after 4 hrs by CyTox 96 nonradioactive assay relative to control; format: cell-based
Enterococcus faecalis [12] = experiment: Antibacterial activity against […] Enterococcus faecalis ATCC 29212 assessed as reduction in bacterial growth incubated for 24 hrs in presence of polymyxin B; format: functional
[13] = test system: Stenotrophomonas maltophilia; experiment: Antibacterial activity against Stenotrophomonas maltophilia NCTC 10258 assessed as reduction in bacterial colony formation at 0.5 fold MIC measured after 24 hrs by time kill assay; format: functional, organism-based
Outline: (§1)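 Time-kill in Mueller-Hinton 2 broth. Inoculum was a 1/1000 dilution of a 16 h overnight culture, about 10^6 CFU/mL, 10 mL per tube. Arms were each agent alone at ×1 MIC, or the combination at ×1 MIC plus ×0.5 MIC partner. Incubated at 37 °C with continuous agitation for 24 h. Samples taken at 0, 2, 4, 6 and 24 h, serially diluted and plated on IsoSensitest agar for CFU counts.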

Pseudomonas aeruginosa [14] = experiment: Potentiation of polymyxin B-induced antibacterial activity against Pseudomonas aeruginosa PA14 assessed as fold reduction in polymyxin B MIC measured after 24 hrs in presence of polymyxin B by checkerboard assay; format: functional
[15] = test system: Stenotrophomonas maltophilia; experiment: Potentiation of polymyxin B-induced antibacterial activity against Stenotrophomonas maltophilia SMB07 assessed as fold reduction in polymyxin B MIC measured after 24 hrs in presence of polymyxin B by checkerboard assay; format: functional
Acinetobacter baumannii [16] = experiment: Antibacterial activity against Acinetobacter baumannii AB14 harboring OXA-23 clone 1 assessed as reduction in bacterial growth incubated for 24 hrs in presence of polymyxin B; format: functional
Acinetobacter baumannii [17] = experiment: Antibacterial activity against Acinetobacter baumannii AB16 harboring OXA-23 clone 2 assessed as reduction in bacterial growth incubated for 24 hrs in presence of polymyxin B; format: functional
Enterococcus faecium [18] = experiment: Antibacterial activity against vancomycin-resistant Enterococcus faecium OEF42 assessed as reduction in bacterial growth incubated for 24 hrs in presence of polymyxin B; format: functional
Staphylococcus aureus [19] = experiment: Antibacterial activity against methicillin-resistant Staphylococcus aureus NCTC 12493 assessed as reduction in bacterial colony formation at 0.5 fold MIC measured after 24 hrs by time kill assay; format: functional, organism-based
Escherichia coli [20] = experiment: Additive antibacterial activity against Escherichia coli NCTC 12241 assessed as fractional inhibitory concentration index measured after 24 hrs in presence of curcumin by checkerboard assay; format: functional
Acinetobacter baumannii [21] = experiment: Antibacterial activity against Acinetobacter baumannii AB16 harboring OXA-23 clone 2 assessed as reduction in bacterial growth incubated for 24 hrs in presence of curcumin; format: functional
Acinetobacter baumannii [22] = experiment: Synergistic antibacterial activity against Acinetobacter baumannii AB16 harboring OXA-23 clone 2 assessed as fractional inhibitory concentration index measured after 24 hrs in presence of curcumin by checkerboard assay; format: functional
Outline: (§2)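 FICI was derived from checkerboard MICs. Synergy was defined as FICI ≤ 0.5 and additive as FICI > 0.5−4.0. Where an MIC was not reached, the dilution above the maximum dose was used in the FICI calculation. Experiments were run in triplicate and reported as means.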

[23] = test system: Stenotrophomonas maltophilia; experiment: Antibacterial activity against Stenotrophomonas maltophilia NCTC 10258 assessed as reduction in colony formation at MIC measured after 24 hrs by time kill assay; format: functional, organism-based; outline: as §1
Staphylococcus aureus [24] = experiment: Synergistic antibacterial activity against vancomycin-intermediate resistant Staphylococcus aureus Mu50 assessed as fractional inhibitory concentration index measured after 24 hrs in presence of curcumin by checkerboard assay; format: functional; outline: as §2
Streptococcus pyogenes [25] = experiment: Antibacterial activity against Streptococcus pyogenes SPY1 assessed as reduction in bacterial growth incubated for 24 hrs in presence of curcumin; format: functional
Pseudomonas aeruginosa [26] = experiment: Antibacterial activity against Pseudomonas aeruginosa PA30 harboring VIM-2 assessed as reduction in bacterial growth incubated for 24 hrs in presence of curcumin; format: functional
Acinetobacter baumannii [27] = experiment: Synergistic antibacterial activity against Acinetobacter baumannii NCTC 19606 assessed as fractional inhibitory concentration index measured after 24 hrs in presence of curcumin by checkerboard assay; format: functional; outline: as §2
Enterococcus faecalis [28] = experiment: Antibacterial activity against […] Enterococcus faecalis ATCC 29212 assessed as reduction in bacterial growth incubated for 24 hrs in presence of curcumin; format: functional
Staphylococcus aureus [29] = experiment: Antibacterial activity against methicillin-resistant Staphylococcus aureus NCTC 12493 assessed as reduction in bacterial growth incubated for 24 hrs in presence of curcumin; format: functional
Escherichia coli [30] = experiment: Synergistic antibacterial activity against Escherichia coli EC204 harboring NDM-1 assessed as fractional inhibitory concentration index measured after 24 hrs in presence of curcumin by checkerboard assay; format: functional; outline: as §2
Escherichia coli [31] = experiment: Antibacterial activity against Escherichia coli EC204 harboring NDM-1 assessed as reduction in bacterial growth incubated for 24 hrs in presence of curcumin; format: functional
Staphylococcus aureus [32] = experiment: Antibacterial activity against Staphylococcus aureus ATCC 25923 assessed as reduction in bacterial growth incubated for 24 hrs in presence of curcumin; format: functional

COc1cc(/C=C/C(=O)CC(=O)/C=C/c2ccc(O)c(OC)c2)ccc1O [CURCUMIN]
fold change (FC) (Staphylococcus aureus [1]): 3
Activity (Acinetobacter baumannii [2]): 100%
MIC (Enterococcus faecium [3]): 43 µM
Activity (HaCaT [4]): 22%
MIC (Staphylococcus aureus [5]): 43 µM
MIC (Pseudomonas aeruginosa [6]): 174 µM
MIC (Streptococcus pyogenes [7]): 43 µM
fold change (FC) (Enterococcus faecium [8]): 3
MIC (Escherichia coli [9]): 43 µM
fold change (FC) (Streptococcus pyogenes [10]): 3
Activity (HaCaT [11]): 34%
MIC (Enterococcus faecalis [12]): 87 µM
Activity [13]: inactive
fold change (FC) (Pseudomonas aeruginosa [14]): 3
fold change (FC) [15]: 3
MIC (Acinetobacter baumannii [16]): 174 µM
MIC (Acinetobacter baumannii [17]): 22 µM
MIC (Enterococcus faecium [18]): 22 µM
Activity (Staphylococcus aureus [19]): inactive

CC[C@H](C)CCCCC(=O)N[C@@H](CCN)C(=O)N[C@H](C(=O)N[C@@H](CCN)C(=O)N[C@H]1CCNC(=O)[C@H]([C@@H](C)O)NC(=O)[C@H](CCN)NC(=O)[C@H](CCN)NC(=O)[C@H](CC(C)C)NC(=O)[C@@H](Cc2ccccc2)NC(=O)[C@H](CCN)NC1=O)[C@@H](C)O.O=S(=O)(O)O
fractional inhibitory concentration index (FICI) (Escherichia coli [20]): 0.52
MIC (Acinetobacter baumannii [21]): 0.012 µM
fractional inhibitory concentration index (FICI) (Acinetobacter baumannii [22]): 0.068
Activity [23]: inactive
fractional inhibitory concentration index (FICI) (Staphylococcus aureus [24]): 0.047
MIC (Streptococcus pyogenes [25]): 0.19 µM
MIC (Pseudomonas aeruginosa [26]): 0.19 µM
fractional inhibitory concentration index (FICI) (Acinetobacter baumannii [27]): 0.068
MIC (Enterococcus faecalis [28]): 0.096 µM
MIC (Staphylococcus aureus [29]): 0.79 µM
fractional inhibitory concentration index (FICI) (Escherichia coli [30]): 0.313
MIC (Escherichia coli [31]): 0.024 µM
MIC (Staphylococcus aureus [32]): 6.1 µM
